Target: T1, Gonadotropin-releasing hormone receptor (Homo sapiens, UniProt P30968)
T1 sequence (P30968 whole entry): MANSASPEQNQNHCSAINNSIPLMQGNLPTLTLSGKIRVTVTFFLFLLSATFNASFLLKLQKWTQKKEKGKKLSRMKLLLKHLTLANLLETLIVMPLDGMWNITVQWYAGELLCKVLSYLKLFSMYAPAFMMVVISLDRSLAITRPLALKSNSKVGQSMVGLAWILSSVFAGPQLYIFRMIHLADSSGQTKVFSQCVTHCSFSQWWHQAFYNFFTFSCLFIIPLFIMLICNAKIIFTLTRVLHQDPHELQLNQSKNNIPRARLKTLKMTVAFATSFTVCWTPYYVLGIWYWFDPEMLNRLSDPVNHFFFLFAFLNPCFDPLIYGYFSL
Experiment: The Compound was tested for the concentration to inhibit 50% of [125 I ]leuprorelin binding to the cloned human Leutinizing releasing hormone receptor (LHRH) receptor.
Outline: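 Membranes from CHO cells stably expressing cloned human LHRH receptor (0.2 mg/mL) incubated with [125I]leuprorelin (0.15 nM) and graded compound in Tris/EDTA/BSA buffer with protease inhibitors, pH 7.5, 60 min at 25 °C. Filtration on PEI-coated glass fiber, gamma counting. Nonspecific binding with 1 µM unlabeled leuprorelin. IC50 from pseudo-Hill fit. Means of ≥3 determinations.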

CCOC(=O)c1cn(Cc2c(F)cccc2F)c2sc(-c3ccc(N)cc3)c(CN(C)Cc3ccccc3)c2c1=O
IC50: 4 nM

— ChEMBL document CHEMBL1131311, “Discovery of a novel, potent, and orally active nonpeptide antagonist of the human luteinizing hormone-releasing hormone (LHRH) receptor” (J Med Chem, 1998)
